Bioassay records as filed in PubChem.
Wee1 stabilizer: blocks degradation of human Wee1 kinase; reporter increase, % at 5 µM; HeLa Luc-Wee1K328M stability, luciferase luminescence; 100% = proteasome inhibitor MG132 effect; 220,000 compounds, 1.2% hits; P30291;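 active means activation above the mean of all tested compounds plus 3 SD, set per screening run, cut at about 8.8% in these data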;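 further: cells exposed to compound for 20 h before luminescence read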
PKD1 kinase inh: blocks activity of human protein kinase D1. Q15139. PKD1 kinase fluorescence polarization assay. inhibition, % (no concentration beside the values). 200,000 compounds, 0.056% hits
L major viab: inhibitors of Leishmania major promastigote growth; Leishmania major promastigotes, resazurin fluorescence viability; 200,000 compounds, 9% hits; inhibition, % at 10 µM;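 further: promastigotes grown with compound for 44 hours at 28 °C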
Arbovirus anti: antivirals against arbovirus infection. 200,000 compounds, 0.37% hits. arbovirus infection cell-based antiviral screen. AID 1251. inhibition, % at 10 µM; in the data active means inhibition above about 30%
CHOP inhibitor: inhibitors of CHOP induction in ER stress response; inhibition, % at 10 µM; 220,000 compounds, 3.8% hits; CHO-K1 CHOP-promoter luciferase, tunicamycin-induced, 15-18 h;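 active means compounds that reduced the stress-induced luciferase reporter signal by more than about 70% of percent inhibition, limit read from the data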
Rad51 HR inh: blocks human Rad51 in homologous recombination; Q06609; hRad51 DNA strand exchange, fluorescence dequenching; inhibition, % at 10 µM; 200,000 compounds, 0.085% hits;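 active means inhibition above 40% at the single screening dose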
Target sequence (Q06609 whole entry, looked up): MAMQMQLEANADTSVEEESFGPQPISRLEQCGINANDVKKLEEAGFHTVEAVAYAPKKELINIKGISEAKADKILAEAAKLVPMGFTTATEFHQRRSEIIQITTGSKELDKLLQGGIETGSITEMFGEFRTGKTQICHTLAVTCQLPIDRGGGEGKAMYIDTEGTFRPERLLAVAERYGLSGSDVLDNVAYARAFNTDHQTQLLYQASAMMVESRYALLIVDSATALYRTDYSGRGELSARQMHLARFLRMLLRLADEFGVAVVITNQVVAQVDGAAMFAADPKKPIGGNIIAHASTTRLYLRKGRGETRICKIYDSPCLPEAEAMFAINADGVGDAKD
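Test system: preformed human Rad51 ssDNA filaments. Compound dosing: single dose, 10 µM final compound. Incubation: filaments 15 min 37 °C, then compound 30 min. Technique: FRET fluorescence dequenching, excitation 485 nm, emission 520 nm. Read-out basis: percent inhibition from fluorescence, normalised to plate control and blank means. Benchmarks: plate controls and plate blanks.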
Of the large screens only hits and unclear results are named; the others gave an inactive call. Hits are enriched below; roughly 12% of the tested compounds scored in any of these assays. Unless noted, no stated cut-off is given here; in the data, active means inhibition above about 50%; inactive means the rest.

O=C(NCC1CCCO1)Nc1cccc(Cl)c1 (stereo unspecified)	none
COc1ccc(O)c(-c2cc(-c3ccccc3[N+](=O)[O-])[nH]n2)c1	none (no result: Rad51 HR inh)
CCCC(=O)NC(c1ccc2c(c1)OCO2)c1cc(Cl)c2cccnc2c1O (stereo unspecified)	L major viab 99
COc1ccc2nc(-n3c(O)c(C4=c5ccccc5=NC4=O)[nH]c3=S)sc2c1	CHOP inhibitor 103
COc1cc(CNCCO)cc(Cl)c1OCc1ccccc1Cl	L major viab 98.8
CCOC(=O)c1sc(NC(=O)CSc2nc(C)cc(C)n2)c(C#N)c1C	none
CCCCc1ccc(NC(=O)COc2ccc(C(=O)Nc3ccccc3OC)cc2)cc1	L major viab 72.4
COc1ccc(OC)c(NC(=S)N2CCN(C/C=C/c3ccccc3)CC2)c1	none
CCn1c(C)nc2cc(C(=O)N/N=C(\C)c3ccccc3O)ccc21	none
Cc1occc1C(=O)N1CCCC(CCC(=O)NCc2ccc(F)c(F)c2)C1 (stereo unspecified)	none (no result: Rad51 HR inh)
CCN(CC)S(=O)(=O)c1ccc(N2CCOCC2)c(NC(=O)Cc2cccc3ccccc23)c1	L major viab 95
CCOC(=O)C1(Cc2ccccc2)CCN(Cc2ccc3c(c2)OCCO3)CC1	L major viab 92
CCNc1nc(N)nc(-c2cc(Cl)ccc2O)n1	none
COc1ccc(-c2csc(C)n2)cc1	Wee1 stabilizer 9.0
CCC(/C=C1\Sc2ccc(OC)cc2N1CC)=C\c1sc2ccc(OC)cc2[n+]1CCCS(=O)(=O)[O-]	L major viab 100
COc1ccc(C(CC(=O)c2ccc(C)cc2)Nc2ccc([N+](=O)[O-])cc2)cc1 (stereo unspecified)	L major viab 96
FC(F)Sc1ccc(-n2cc(-c3ccc(Cl)cc3)[n+]3c2CCC3)cc1	none (no result: Rad51 HR inh)
COc1c(Cl)cc(Cl)cc1C(=O)Nc1ccc(CN2CCCCC2)cc1	L major viab 100
Cc1cccnc1Nc1nc(-c2ccc(O)cc2O)cs1	none
COc1ccc(/C=C2\SC(=O)N=C2N)cc1	L major viab 57
Cc1nc(NC(=O)C(C)Oc2cccc(Cl)c2)sc1C(=O)N(C)C (stereo unspecified)	none
CCN=C1SC(CC(N)=O)C(=O)N1CC (stereo unspecified)	none
COc1ccccc1C1(O)CCN(CC(=O)Nc2nc(-c3ccccc3)cs2)CC1	none
Cc1ccc(N(C)C(=O)N2CCN(S(=O)(=O)c3ccc(C)c(C)c3)CC2)cc1	CHOP inhibitor 73.4
CC(C)[C@H](NC(N)=O)C(=O)Nc1cccc(S(=O)(=O)N2CCOCC2)c1	none
Cc1ccc(-c2csc(=Nc3cccnc3)n2CCCN2CCCC2=O)cc1C	none
CCCCNC(=O)c1cc2ccccc2s1	none
CC1CC1C(=O)Nc1nc(-c2cccs2)c(-c2cccs2)s1 (stereo unspecified)	L major viab 62
CCOC(=O)CSc1n[nH]c(NC(=O)NC(C)C)n1	none (no result: Rad51 HR inh)
CC1CC(OCC(O)CN2CCN(Cc3ccccc3)CC2)CC(C)(C)C1 (stereo unspecified)	L major viab 93
Cc1ccc2nc(N(CCCN(C)C)C(=O)c3sc4ccccc4c3Cl)sc2c1	L major viab 56.0, CHOP inhibitor 79.8
O=[N+]([O-])c1ccc(O)c(/C=N/Nc2nc3ccccc3[nH]2)c1	L major viab 99.6 (no result: Rad51 HR inh)
N#Cc1nc(-c2ccccc2)oc1NCCN1CCCCC1	L major viab 86.6
CN1CCN(c2ccccc2NC(=O)c2ccc(F)cc2)CC1	none (no result: PKD1 kinase inh, L major viab, Arbovirus anti, Rad51 HR inh)
CCOc1cc(C2c3c(oc4cc(C)c(Cl)cc4c3=O)C(=O)N2Cc2ccco2)ccc1O (stereo unspecified)	CHOP inhibitor 95.8
COc1ccccc1N1CCN(C(=O)CCCCCn2c(=O)[nH]c3ccsc3c2=O)CC1	none
CC(C)(C#CCN1CCCCC1)OCCOC(c1ccccc1)c1ccccc1	CHOP inhibitor 76.9
CC(=O)c1cccc(NC(=O)Cc2ccc3c(c2)CCCC3)c1	L major viab 81
COc1ccc(-c2cc3nc4n(c(=O)c3s2)CCC4)cc1	none
COc1ccccc1-c1nc2s/c(=C\c3cccs3)c(=O)n2n1	CHOP inhibitor 83.4
O=c1n(-c2ccccc2)c(=O)n2n1CC(O)C2	none
CCc1nc(Nc2ccc(N3CCN(C(C)=O)CC3)cc2)c2oc3ccccc3c2n1	none
COc1cc(/C=C(\CC(=O)O)c2nc3ccccc3s2)cc(OC)c1O	none
CCN(CC)S(=O)(=O)c1cc(C(=O)Nc2ccccc2[N+](=O)[O-])ccc1Cl	L major viab 78
Cc1nc(C(=O)O)nn1-c1cc(Cl)ccc1Cl	none
COc1ccc(NS(=O)(=O)c2cccc(NC(=O)c3ccc(S(=O)(=O)N4CCCCCC4)cc3)c2)cc1	L major viab 97, CHOP inhibitor 75
Cc1ccc2oc(=O)c3cc(C(=O)NCCN4CCN(C)CC4)sc3c2c1	Wee1 stabilizer 10.4
COc1cc(/C=C2\SC(=O)N(c3ccc(Cl)cc3)C2=O)cc([N+](=O)[O-])c1O	Arbovirus anti 57, CHOP inhibitor 105
Cc1cccc(C)c1OCCCN1CCCC1	none
Oc1ccccc1-c1nnc(COc2ccc(Cl)cc2Cl)o1	CHOP inhibitor 73
COc1cccc(C(=O)CSc2nnc(CNS(=O)(=O)c3ccc(C)cc3)n2C)c1	Wee1 stabilizer 9.7
O=C(Cc1ccccc1)NC1CCN(Cc2ccccc2)CC1	L major viab 82
O=C1c2cccc3cccc(c23)C(=O)N1CCN1CCN(CC(O)COCc2ccc(Cl)cc2)CC1 (stereo unspecified)	none
N#Cc1ccc(C(=O)Nc2ccc([N+](=O)[O-])cc2)c(F)c1	none
OCCNCc1ccc(-c2ccccc2)cc1	L major viab 63
CN(Cc1cnccn1)Cc1nc(Cc2cccc(F)c2)no1	none (no result: Rad51 HR inh)
CCCCC(=O)N/N=C(/C)C1=C(C)C(C)(C)OC1=O	none
CCOc1ccc2nc(NC(=O)Cc3cccs3)sc2c1	none
NC(=O)c1cccc(N)c1	none (no result: Wee1 stabilizer, PKD1 kinase inh, L major viab, Arbovirus anti, Rad51 HR inh)
CCOc1cccc(OCCCCN2CCCCC2)c1	L major viab 97
NC(=O)c1cc2c3ccccc3ccn2c1-c1ccccc1	none (no result: PKD1 kinase inh, L major viab, Arbovirus anti)
CCN(CC)S(=O)(=O)c1cc(C(=O)NC2=NCCS2)ccc1Cl	none
CCn1c(CNc2cccc(Cl)c2)nnc1SCC(=O)OC1CCCCC1	CHOP inhibitor 72 (no result: Rad51 HR inh)
Clc1ccc(OCCCn2ccnc2)c(Br)c1	L major viab 95 (no result: Rad51 HR inh)
C=CCNCCCCOc1ccc(C)cc1[N+](=O)[O-]	L major viab 61
CCOc1ccc(N2CC(C(=O)Nc3ccccc3N3CCOCC3)CC2=O)cc1 (stereo unspecified)	L major viab 77
COc1ccc(C(=O)NCc2nnc(SC)n2Cc2ccccc2)cc1	none
